MEKK2 WT-MEK5 = raises or lowers MEK5 binding to wildtype human MEKK2 PB1 domain; Q9Y2U5; binding response (% of control), % at 10 µM; AID 1531; 1.1% of 290,000 active; bead flow cytometry, Alexa488-MEK5 binding to MEKK2 WT; actives lie on both sides; in the data active means binding response below about 67% or above about 130%; inconclusive means no clear call, values can overlap the other calls; inactive means in between
Dynein cargo inh = blocks dynein driven cargo transport along microtubules | z-score, hits read low | AID 1381 | 0.47% of 220,000 active | 3617.4 mouse cells, GR-EGFP nuclear translocation imaging; test concentration mostly 20 µM; stimulated with dexamethasone, 1 µM; hits give low values;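 active means plate z-score of nuclear minus cytoplasmic receptor signal below a set negative limit, without overly bright fluorescence or cell loss, cut at about -3.5 in these data, passing the limit was not always enough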;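 further: z-score of nuclear minus cytoplasmic ring GR-EGFP intensity difference per well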
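medium = tetracycline-free induction medium containing charcoal-stripped FBS | probe or stimulus = dexamethasone, 1.0 µM final | timing = 48 h induction, then 1 h compound, then 30 min agonist, 37 °C | detection = automated 10x imaging of fixed Hoechst-stained cells | read-out basis = nuclear versus cytoplasmic GR-EGFP signal, averaged per well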
ATG4B inhibitor = inhibitors of human ATG4B cysteine protease; Q9Y4P1; ATG4B cleavage of LC3-PLA2, NBD-HPC fluorescence, 1 h; inhibition, % at 8.33 µM; 0.51% of 340,000 active; AID 504462; in the data active means inhibition above about 40%
Beta2AR agonist = activates human beta-2 adrenergic receptor causing internalization; P07550; Am2.2-beta2AR cells, FAP receptor internalization, flow cytometry; response, % (no concentration beside the values); 0.43% of 340,000 active; AID 504454;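 active means response above a set limit, near 3 SD of response in nonfluorescent compounds, cut at about 42% in these data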
MEKK2mut PB1 HTS = signal of MEK5 binding to mutant human MEKK2 PB1 domain | bead flow cytometry, Alexa488-MEK5 binding to MEKK2 mutant | percent response, % at 10 µM | 0.35% of 290,000 active | AID 1530; in the data active means percent response above about 24%, passing the limit was not always enough
MEKK3 PB1 HTS = MEKK3-MEK5 PB1 interaction, increase or decrease; AID 1529; binding response (% of control), % at 10 µM; bead-based flow cytometry, Alexa488-MEK5 binding to MEKK3; actives lie on both sides; 0 = blocked by unlabeled MEK5, 100 = vehicle; 1.4% of 290,000 active; Q99759;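 active means binding response more than 3 SD above or below the average of its plate-row segment, actives on both sides; inconclusive means wells at one plate position flagged as instrument error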;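 further: Alexa488 bead fluorescence after subtracting the streptavidin-only scavenger bead signal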
Target sequence (Q99759 whole entry, looked up): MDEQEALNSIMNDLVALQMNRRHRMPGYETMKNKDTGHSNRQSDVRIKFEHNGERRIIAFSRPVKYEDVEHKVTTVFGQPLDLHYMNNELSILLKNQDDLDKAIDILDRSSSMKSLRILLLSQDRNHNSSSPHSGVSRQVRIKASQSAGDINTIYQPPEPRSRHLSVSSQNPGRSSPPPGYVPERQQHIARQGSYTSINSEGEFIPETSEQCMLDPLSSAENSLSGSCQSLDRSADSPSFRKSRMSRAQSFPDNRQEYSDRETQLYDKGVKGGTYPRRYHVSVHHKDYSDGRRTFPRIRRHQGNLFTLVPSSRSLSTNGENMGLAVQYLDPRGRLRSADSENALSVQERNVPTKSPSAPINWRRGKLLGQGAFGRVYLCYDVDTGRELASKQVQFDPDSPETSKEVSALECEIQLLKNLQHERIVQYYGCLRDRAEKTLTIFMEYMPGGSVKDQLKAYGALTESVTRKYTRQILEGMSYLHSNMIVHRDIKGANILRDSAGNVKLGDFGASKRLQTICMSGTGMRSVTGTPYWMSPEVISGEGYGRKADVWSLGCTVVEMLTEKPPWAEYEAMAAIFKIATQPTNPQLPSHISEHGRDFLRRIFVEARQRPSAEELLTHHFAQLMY
Dynein inh conf = dynein cargo transport inhibition, confirmation. 69% of 1,000 active. shares compounds with Dynein cargo inh. calls only at 20 µM. 3617.4 GR-EGFP nuclear translocation imaging, dexamethasone-induced. AID 463116;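 active means inhibition of receptor movement into the nucleus at or above a set limit in both runs, with normal cell brightness and cell count; inconclusive means limit reached in only one run, brightness and count normal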;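 further: dexamethasone at 1 µM final in well for 30 min; nuclear minus cytoplasmic GR-EGFP mean intensity difference in channel 2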
Of the large screens only hits and unclear results are named; the others gave an inactive call (follow-up assays come after a bar, where shown); [ ] = another dose, or the depositor's remark. Compounds with a hit are over-represented: about 2.9% of the library has one in this group of screens.

COC(=O)c1cc(NC(=O)c2cccc(Cl)c2)c(=O)oc1/C=C/Nc1cc(C)cc(C)c1	MEKK2mut PB1 HTS 558.0, MEKK3 PB1 HTS 68.0[inhibitor] (no result: MEKK2 WT-MEK5, ATG4B inhibitor, Beta2AR agonist) | Dynein inh conf active
Clc1nc(CN2CCCCC2)nc2sc3c(c12)CCCC3	Dynein cargo inh -3.68 | Dynein inh conf inactive
COc1ccc(C)cc1NC(=O)CN1C(=O)COc2ccc(C)cc21	none (no result: Dynein cargo inh)
COC(=O)c1ccc(C2c3c(oc4ccccc4c3=O)C(=O)N2CCCN2CCOCC2)cc1 (stereo unspecified)	none (no result: MEKK2 WT-MEK5, MEKK2mut PB1 HTS, MEKK3 PB1 HTS)
O=C(/C=C1\C(=O)Nc2ccccc21)/C=C1\C(=O)Nc2ccccc21	Dynein cargo inh -4.41
Cc1cccc(N=NC(=S)NNc2cccc(C)c2)c1	none (no result: MEKK2 WT-MEK5, Dynein cargo inh, MEKK2mut PB1 HTS, MEKK3 PB1 HTS)
CC(C)C(c1nnnn1Cc1cccs1)N1CCN(C(=O)c2ccco2)CC1 (stereo unspecified)	none
Cc1nnc(NC(=O)c2sc3nc(-c4cccs4)cc(C(F)(F)F)c3c2N)s1	none | Dynein inh conf inactive
CCC(=O)Nc1cccc(C(=O)/C=C/c2ccc(F)cc2)c1	Dynein cargo inh -4.79 | Dynein inh conf active
Cc1ccc2nc(Cl)c(C3CC(c4cccs4)=NN3C(=O)CCCC(=O)O)cc2c1 (stereo unspecified)	none
CCn1cc(C(=O)O)c(=O)c2cc(F)c(N3CCN(C)CC3)cc21	none
Cc1c(C(=S)Nc2ccccc2)cnn1-c1ccc([N+](=O)[O-])cc1	MEKK2 WT-MEK5 4.0
Cc1ccc(S(=O)(=O)c2cc3c(=O)n4ccccc4nc3n(C3CCCCC3)c2=N)cc1	none (no result: Dynein cargo inh)
COc1ccc(CCC(=O)NC2CCCc3ccccc32)cc1OC (stereo unspecified)	none (no result: Dynein cargo inh)
CC(/C=N/n1c(COc2ccccc2)n[nH]c1=S)=C\c1ccco1	Dynein cargo inh -3.96 | Dynein inh conf inactive
O=C1CSC(=S)N1c1cccnc1	none
O=C(c1ccccc1)c1ccccc1N1C(=O)C=CC1=O	Dynein cargo inh -4.41 | Dynein inh conf active
COc1ccc(CNCCC(c2ccccc2)C2CCOC(C)(C)C2)cc1 (stereo unspecified)	none
Cc1ccc(C2=NN(C(=O)CCl)C(c3cccs3)C2)o1 (stereo unspecified)	Dynein cargo inh -4.1 | Dynein inh conf active
COc1ccc(CNC(=O)CNC(C)c2ccc(F)cc2)cc1 (stereo unspecified)	none (no result: Dynein cargo inh)
COc1cc(N2CCCC2)c(OC)cc1/C=C1/NC(=S)NC1=O	none | Dynein inh conf inactive
Cc1cc(C)nc(Sc2ncnc(N)c2[N+](=O)[O-])n1	Dynein cargo inh -5.38 | Dynein inh conf inconclusive
Cn1c(CCN2CCOCC2)nc2cc(NC(=O)COc3ccc(Cl)cc3)ccc21	none
CCOc1ccc2noc3c2c1C(=O)c1ccccc1-3	Dynein cargo inh -7.5 (no result: MEKK2 WT-MEK5, MEKK2mut PB1 HTS, MEKK3 PB1 HTS) | Dynein inh conf active
COc1cc(NC(=O)CN(C)CCOc2ccccc2)c(C)cc1[N+](=O)[O-]	none (no result: Dynein cargo inh)
O=C(Nc1nc(-c2ccccc2)cs1)c1ccco1	none
O=C(Nc1ccc(N2CCOCC2)cc1)c1cc2ccccc2o1	none
CS(=O)(=O)c1ccc(S(=O)CC(=O)OCc2ccccc2)c([N+](=O)[O-])c1 (stereo unspecified)	Beta2AR agonist 43.7 | Dynein inh conf active
Cn1c(=O)c(NCCO)c2c3c(cccc31)C(=O)c1ccccc1-2	Dynein cargo inh -6.95 | Dynein inh conf active
COc1ccc(/C=C\c2nc(=O)c3ccccc3o2)cc1	Dynein cargo inh -3.59 | Dynein inh conf active
O=C(NCc1cccnc1)/C(=C/c1ccc(-c2cccc(Cl)c2)o1)S(=O)(=O)c1ccccc1	Dynein cargo inh -3.85 | Dynein inh conf active
Nc1ccc2c3c(cccc13)C(=O)N(c1ccccc1)C2=O	Dynein cargo inh -5.03 | Dynein inh conf active
COc1cc(OC)c(NC(=O)C2CCCO2)cc1Cl (stereo unspecified)	none (no result: Dynein cargo inh)
O=C(CCl)N1N=C(c2ccco2)CC1c1cccs1 (stereo unspecified)	Dynein cargo inh -4.3 | Dynein inh conf active
COc1ccc(-c2cc(N)n(S(=O)(=O)c3c(F)c(F)c(F)c(F)c3F)n2)cc1OC	Dynein cargo inh -5.13 | Dynein inh conf active
CC(=O)N1N=C(c2cccs2)CC1c1cccs1 (stereo unspecified)	none
CCN(CC)CCN(C(=O)/C=C/c1cccs1)c1nc2ccc(F)cc2s1	none (no result: Dynein cargo inh)
Cc1ccc(N(CCC#N)C(=O)CCl)cc1C	Dynein cargo inh -4.39 | Dynein inh conf active
Cc1cc(NC(=O)CCCS(=O)(=O)c2nc(-c3cccs3)cc(C(F)(F)F)n2)no1	Dynein cargo inh -4.83 | Dynein inh conf inconclusive
COc1ccc(-c2cc(C(F)(F)F)nc(S(C)(=O)=O)n2)cc1	Dynein cargo inh -5.32 | Dynein inh conf inactive
COc1ccc(Cl)cc1NC(=O)CN(C)C(=O)CN1C(=O)NC2(CCCC2)C1=O	none (no result: MEKK2 WT-MEK5, Dynein cargo inh, MEKK2mut PB1 HTS, MEKK3 PB1 HTS)
COCCCNC(=O)CN(c1cc([N+](=O)[O-])ccc1OC)S(C)(=O)=O	none
C[C@H](CO)N1C[C@H](C)[C@@H](CN(C)Cc2ccc(Cl)c(Cl)c2)Oc2c(NS(=O)(=O)c3cn(C)cn3)cccc2C1=O	none (no result: MEKK2 WT-MEK5, Dynein cargo inh, MEKK2mut PB1 HTS, MEKK3 PB1 HTS)
CC1CCN(C(=O)Cn2c3ccccc3c3nc4n(c(=O)c32)CCCS4)CC1	none (no result: Dynein cargo inh)
CCn1cc(C(=O)NCCc2ccccc2)c(=O)c2cc(F)c(N3CCN(C)CC3)cc21	none
CCN(CC)C1CCN(C(=O)c2ccc3nc(Cc4ccc(OC)cc4)oc3c2)C1 (stereo unspecified)	none (no result: Dynein cargo inh)
Cc1ccc(S(=O)(=O)N2CCN(C(=O)C3CCCC3)CC2)cc1C	none (no result: Dynein cargo inh)
COc1ccc(NC(=O)CN(C)CC(=O)N2CCCCCC2)cc1	none (no result: MEKK2 WT-MEK5, Dynein cargo inh, MEKK2mut PB1 HTS, MEKK3 PB1 HTS)
CC(C)(C)C1CCc2sc(-c3nnc(CCl)o3)cc2C1 (stereo unspecified)	Dynein cargo inh -4.19 | Dynein inh conf active
Cc1cccc(NS(=O)(=O)c2ccc3c(c2)Cc2cc(S(=O)(=O)Nc4cccc(C)c4C)ccc2-3)c1C	MEKK2 WT-MEK5 -3.0
COc1cc(/C=C(/C(=O)c2cccs2)c2nc3ccccc3[nH]2)ccc1O	Dynein cargo inh -3.96 | Dynein inh conf active
O=C(CS(=O)c1ccc(C(F)(F)F)cc1[N+](=O)[O-])Oc1ccccc1 (stereo unspecified)	Dynein cargo inh -3.9, Beta2AR agonist 98.3 | Dynein inh conf active
CNc1cc(C)c(C#N)c2nc3ccccc3n12	none (no result: Dynein cargo inh)
N#C/C(=C\c1ccccc1)C(=O)N(c1ccccn1)C1CCCCC1	Dynein cargo inh -3.93 | Dynein inh conf inactive
